# Measured values collected from several papers.
# Each line is one published result; the experiments were not run side by side.
# Target: Serine/threonine-protein kinase MRCK beta (CDC42BPB, Homo sapiens, UniProt Q9Y5S2)
SMILES,observed,technique,concentration,remaining binding [%]
COc1cnc(Nc2cccc(S(N)(=O)=O)c2)nc1N1CCN(c2ccccc2)C(=O)C1,binding,competition with immobilised ligand,1 µM,100
COc1ccnn2ncc(-c3ccnc(N(C)C)n3)c12,binding,,1 µM,100
Nc1ncc2c(n1)-c1c([nH]c3ccc(C#CC4CC4)cc13)CCCC2,binding,competition with immobilised ligand,1 µM,93
Cc1cnn2ncc(-c3ccnc(N(C)C)n3)c2c1,binding,,1 µM,100
O=C(Nc1cccnn1)N1CC(C/C=C/c2cncc(Oc3ccc(C(F)(F)F)cn3)n2)C1,cell-free assay,competition with immobilised ligand,1 µM,100
O=C(Nc1c[nH]nc1C(=O)NC1CCNCC1)c1cc(F)cc(F)c1,binding,competition with immobilised ligand,1 µM,100
N[C@@H]1CCN(c2nccc(-c3cnn4ncccc34)n2)C1,binding,,1 µM,100
Cc1cnc(Nc2ccc(C(=O)N3CCC(N4CCCC4)CC3)cc2)nc1-c1cc2ccccc2s1,binding,competition with immobilised ligand,1 µM,59
C[C@H]1CCN(c2nccc(-c3cnn4ncccc34)n2)C1,binding,,1 µM,100
C[C@H](NC(=O)c1cnc2n1[C@](C)(Cc1ccc(C#N)cc1)C(=O)N2c1cc(Cl)c(F)c(Cl)c1)C(=O)NC1(c2ccccn2)CC1,cell-free assay,competition with immobilised ligand,1 µM,100
CN(C)c1ncc(F)c(-c2cnn3ncccc23)n1,binding,,1 µM,100
Cc1nc(C2CCN(C(=O)c3ccc(OC(F)(F)F)cc3N)CC2)c2ncc(N3CCN(C)CC3)cc2n1,cell-free assay,competition with immobilised ligand,1 µM,100
FC(F)(F)Oc1cccc(-c2cnc3ccc(-c4ccncc4)nn23)c1,cell-free assay,competition with immobilised ligand,5 µM,22
CO[C@@H](C)c1c(Nc2ccc([C@@H](N(C)C(=O)C3CCS(=O)(=O)CC3)C(F)(F)F)cc2)cnc2cc(Cl)nn12,cell-free assay,competition with immobilised ligand,1 µM,89
C=CC(=O)N1CCC(C(=O)NCC(=O)N2CCN(c3nc(-c4cnc(N)nc4C(F)F)nc(N4CCOCC4)n3)CC2)CC1,binding,competition with immobilised ligand,1 µM,99
O=C(c1ccc(Nc2ncc(Cl)c(-c3ccc(Cl)s3)n2)cc1)N1CCC(N2CCCC2)CC1,binding,competition with immobilised ligand,1 µM,92
O=C(O)c1cc(-c2ccc(C3CCNCC3)cc2)c2ccc(-c3ccc(C(F)(F)F)cc3)cc2c1,cell-free assay,competition with immobilised ligand,1 µM,100
CCN1CCN(Cc2ccc(C(=O)Nc3ccc(C)c(Oc4ccc5c(c4)CC(=O)N5)c3)cc2C(F)(F)F)CC1,binding,competition with immobilised ligand,1 µM,77
O=C(c1ccc(Nc2ncc(Cl)c(-c3cc4ccccc4s3)n2)cc1)N1CCC(N2CCCC2)CC1,binding,competition with immobilised ligand,1 µM,56
COCCOc1nc(-c2ccc(Cl)nc2)nc2c1CN(C(=O)c1ncn3ccccc13)CC2,cell-free assay,competition with immobilised ligand,0.1 µM,100
